Measured values as given in ChEMBL document CHEMBL1124241, “Arylformamidines with antinociceptive properties” (1988).

Legend:
Type in all cases: functional
[1] = species: Mus musculus; assay: Analgesic activity was determined in mouse writhing test
In short: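 Mice received test compound sc; 30 min later 0.2 mL of 0.08 N HCl was given ip. Animals were watched for 15 min for absence of abdominal stretching (writhing). Activity was expressed as ED50 in mg/kg.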

[2] = tested on: Rattus norvegicus; assay: Hypotensive activity in the rat as change in blood pressure (mmHg) at 24 hr after of 50 mg/kg oral dose of the compound
In short: (§1)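 Conscious restrained female Sprague-Dawley rats fitted with chronic indwelling aortic cannulas exteriorized at the nape. Towel restraint kept sympathetic tone high. Blood pressure was recorded directly by transducer and polygraph at 4 and 24 h after oral dosing in carboxymethylcellulose vehicle at 10 mL/kg. A change of ±5 mmHg was taken as not significant.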

[3] = tested on: Rattus norvegicus; assay: Hypotensive activity in the rat as change in blood pressure (mmHg) at 4 hr after a 50 mg/kg oral dose of the compound; in short: as §1
[4] = tested on: Mus musculus; assay: Analgesic activity was determined in mouse writhing test by intraperitoneal administration of 0.2 mL of 0.08 N HCl 30 min after the subcutaneous injection of the compound(expt.2); settings: 0.5 h
[5] = tested on: Mus musculus; assay: Analgesic activity was determined in mouse pinch writhing test by intraperitoneal administration of 0.2 mL of 0.08 N HCl 30 min after the subcutaneous injection of the compound
[6] = tested on: Mus musculus; assay: Analgesic activity was determined in mouse tail flick writhing test by intraperitoneal administration of 0.2 mL of 0.08 N HCl 30 min after the subcutaneous injection of the compound
[7] = tested on: Rattus norvegicus; assay: Hypotensive activity in the rat as change in blood pressure (mmHg) at 24 hr after of 50 mg/kg oral dose of the compound; Bradycardia; in short: as §1

Compound | ED50 ([1]; Mus musculus) [mg/kg] | BP [3] [mmHg] | other results
Cc1cccc(C)c1/N=C/N(C)C.Cl | 0.1 | -15 | BP [2]: -21 mmHg
Cc1cc(C(O)c2ccc(Cl)cc2)cc(C)c1/N=C/N(C)C (centres undefined) | > 50 |  | 
CN(C)/C=N/c1cc(Cl)ccc1Cl.Cl | > 50 | -5 | BP [2]: -4 mmHg
Cc1ccc(/N=C/N(C)C)c(C)c1.Cl | 0.1 |  | 
Cc1cc(C(C)O)cc(C)c1/N=C/N(C)C (centres undefined) | 40 |  | 
C/N=C\Nc1cc(Cl)ccc1Cl.Cl | > 50 | 3 | BP [2]: 5 mmHg
Cc1cccnc1/N=C/N(C)C.Cl | > 50 | 8 | BP [2]: 9 mmHg
Cc1cc(C)c(/N=C/N(C)C)c(C)c1.Cl | 0.4 | -10 | ED50 [4]: 0.37 mg/kg; BP [2]: 2 mmHg
CCOC(=O)C(C)c1cc(C)c(/N=C/N(C)C)c(C)c1 (centres undefined) | > 50 |  | ED50 [5]: 22 mg/kg; ED50 [6]: 18 mg/kg; ED50 [1]: 8 mg/kg
CCOC(=O)C(C)(OC(C)=O)c1cc(C)c(/N=C/N(C)C)c(C)c1 (centres undefined) | > 50 |  | 
CCOC(=O)C(C)(O)c1cc(C)c(/N=C/N(C)C)c(C)c1 (centres undefined) | > 50 |  | 
C/N=C\Nc1cccc(Cl)c1Cl | 0.8 |  | 
C/N=C\Nc1c(C)cc(C)cc1C | 0.11 |  | 
C/N=C\Nc1ccc(Cl)c(Cl)c1.Cl | > 50 | 0 | BP [2]: -3 mmHg
C/N=C\Nc1ccc(Cl)cc1Cl | > 50 |  | 
C/N=C\Nc1c(Cl)cccc1Cl.Cl | 4.4 | -21 | BP [7]: -13 mmHg
C/N=C\Nc1ccccc1Cl | 35 |  | 
CN(C)/C=N/c1ccc(Cl)c(Cl)c1.Cl | > 50 | 0 | BP [2]: 2 mmHg
CCOC(=O)c1cc(C)c(/N=C/N(C)C)c(C)c1.Cl | > 50 |  | 
Cc1cc(C(O)c2ccc(Cl)c(Cl)c2)cc(C)c1/N=C/N(C)C (centres undefined) | > 50 |  | 
CC(=O)OC(C)c1cc(C)c(/N=C/N(C)C)c(C)c1 (centres undefined) | > 30 |  | 
CN(C)/C=N/c1c(Cl)cccc1Cl.Cl | 3 | -24 | BP [7]: -4 mmHg
C/N=C\Nc1ccc(C)cc1C.Cl | 0.02 | -10 | BP [7]: -19 mmHg
Clc1cccc(Cl)c1NC1=NCCN1 [CLONIDINE] | 0.02 | -29 | 
